Assay results collected from several papers.
Cell line: CCRF-CEM
Observed: cell growth or viability

| Structure (SMILES) | technique | time | IC50 |
| --- | --- | --- | --- |
| CC(C(=O)NC1CCCCC1)c1cccc(C(OC(=O)NC2CCCCC2)c2ccccc2)c1 (centres unmarked) |  | 72 h | 15 µM |
| COc1ccc2c(N)c(C(=O)c3cc(OC)c(OC)c(OC)c3)sc2c1 |  | 48 h | 0.0077 µM |
| N#Cc1ccc(NC(=S)NN)cc1 |  | 72 h | 21 mg/L |
| COc1ccc2c(N)c(C(=O)c3cc(OC)c(OC)c(OC)c3)n(C)c2c1 |  | 72 h | 0.071 µM |
| CC(C(=O)NOCc1ccccc1)c1cccc(C(OC(=O)NOCc2ccccc2)c2ccccc2)c1 (centres unmarked) |  | 72 h | 14 µM |
| COc1cc(C(=O)c2cc3c(-c4ccccc4)c(OC)ccc3o2)cc(OC)c1OC |  | 72 h | > 50 µM |
| CC(C(=O)NC1CCCC1)c1cccc(C(OC(=O)NC2CCCC2)c2ccccc2)c1 (centres unmarked) |  | 72 h | 12 µM |
| O=C(c1ccccc1)c1cc2c(-c3ccccc3)c(O)ccc2o1 |  | 72 h | 34 µM |
| CSc1ccc(NC(=S)NN)cc1 |  | 72 h | 20 mg/L |
| COc1ccc2c(N)c(C(=O)c3cc(OC)c(OC)c(OC)c3)[nH]c2c1 |  | 72 h | 0.32 µM |
| N#Cc1ccc(NC(=S)NN=Cc2ccc(F)cc2)cc1 |  | 72 h | 38 mg/L |
| COc1ccc2[nH]cc(CCNc3nccc(Nc4cccc5c4ccn5C)n3)c2c1 | fluorescence | 72 h | 0.01 µM |
| CC(C(=O)NCCc1ccccc1)c1cccc(C(OC(=O)NCCc2ccccc2)c2ccccc2)c1 (centres unmarked) |  | 72 h | 14 µM |
| N#Cc1ccc(NC(=S)NN=Cc2ccc([N+](=O)[O-])cc2)cc1 |  | 72 h | > 200 mg/L |
